Calls of active or inactive are those of the source. No cut-off for these calls is given here.
Assays:
[1] = target: T1, Inhibitor of nuclear factor kappa-B kinase subunit alpha (Mus musculus) (UniProt Q60680); assay: Inhibition of LPS-induced IkappaBalpha phosphorylation in mouse BMDM measured up to 120 mins by Western blot analysis
T1 sequence (whole entry): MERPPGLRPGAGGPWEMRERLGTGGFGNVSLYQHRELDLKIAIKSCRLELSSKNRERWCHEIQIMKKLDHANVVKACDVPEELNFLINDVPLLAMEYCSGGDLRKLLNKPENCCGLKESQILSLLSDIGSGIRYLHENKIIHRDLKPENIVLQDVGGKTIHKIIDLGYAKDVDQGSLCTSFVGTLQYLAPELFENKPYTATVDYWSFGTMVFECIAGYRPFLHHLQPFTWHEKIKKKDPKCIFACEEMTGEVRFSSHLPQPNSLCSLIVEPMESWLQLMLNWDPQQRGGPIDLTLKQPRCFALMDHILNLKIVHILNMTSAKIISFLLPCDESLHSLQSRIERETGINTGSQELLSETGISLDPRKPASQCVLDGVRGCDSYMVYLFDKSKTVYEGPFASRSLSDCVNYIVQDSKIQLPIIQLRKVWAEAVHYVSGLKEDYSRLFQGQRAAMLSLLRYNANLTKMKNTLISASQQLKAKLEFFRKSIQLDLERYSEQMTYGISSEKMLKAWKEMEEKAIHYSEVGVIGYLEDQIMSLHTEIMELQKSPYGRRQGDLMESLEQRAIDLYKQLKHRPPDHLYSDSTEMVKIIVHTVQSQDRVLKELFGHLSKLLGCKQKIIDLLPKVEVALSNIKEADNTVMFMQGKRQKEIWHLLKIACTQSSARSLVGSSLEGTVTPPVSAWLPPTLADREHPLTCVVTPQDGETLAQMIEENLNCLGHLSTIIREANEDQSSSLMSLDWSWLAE

Macrophage [2] = assay: Inhibition of LPS-induced IkappaBalpha expression in C57BL/6 mouse alveolar macrophages measured up to 120 mins by Western blot analysis; type: functional, cell-based
[3] = target: T1, Inhibitor of nuclear factor kappa-B kinase subunit alpha (Mus musculus); assay: Inhibition of LPS-induced IkappaBalpha phosphorylation in C57BL/6 mouse alveolar macrophages measured up to 120 mins by Western blot analysis
[4] = target: T2, MAP kinase p38 (Mus musculus) (UniProt P47811+O08911+Q9WUI1+Q9Z1B7); assay: Inhibition of LPS-induced p38 phosphorylation in C57BL/6 mouse alveolar macrophages measured up to 120 mins by Western blot analysis
[5] = target: MAP kinase p38 (Homo sapiens) (UniProt O15264+Q15759+Q16539+P53778); assay: Inhibition of LPS-induced p38 phosphorylation in human THP1 cells measured up to 120 mins by Western blot analysis; type: cell-based; conditions: THP-1
[6] = target: Transcription factor p65 (Mus musculus) (UniProt Q04207); assay: Inhibition of LPS-induced RelA phosphorylation in mouse BMDM treated 2 hrs after LPS challenge measured up to 120 mins by Western blot analysis
Transcription factor p65 (Mus musculus), sequence (Q04207 whole entry): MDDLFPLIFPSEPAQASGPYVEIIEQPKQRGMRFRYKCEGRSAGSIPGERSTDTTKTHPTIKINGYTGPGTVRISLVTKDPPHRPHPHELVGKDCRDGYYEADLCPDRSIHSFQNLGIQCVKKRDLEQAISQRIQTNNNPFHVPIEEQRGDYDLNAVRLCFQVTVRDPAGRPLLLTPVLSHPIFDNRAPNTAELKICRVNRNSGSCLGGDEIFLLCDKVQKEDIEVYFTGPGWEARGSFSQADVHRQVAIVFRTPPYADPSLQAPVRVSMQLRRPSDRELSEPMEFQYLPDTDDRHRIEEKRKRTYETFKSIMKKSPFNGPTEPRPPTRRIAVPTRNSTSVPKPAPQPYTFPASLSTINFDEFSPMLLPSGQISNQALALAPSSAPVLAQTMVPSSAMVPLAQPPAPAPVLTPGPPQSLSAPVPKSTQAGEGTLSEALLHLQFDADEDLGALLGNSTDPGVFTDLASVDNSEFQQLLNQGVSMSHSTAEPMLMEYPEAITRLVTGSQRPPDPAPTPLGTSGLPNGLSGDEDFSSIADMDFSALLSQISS

Mus musculus = species on record: Mus musculus; assay: Inhibition of IKK activity in LPS-induced mouse BMDM assessed as reduction in phosphorylation of IkappaBalpha treated 2 hrs after LPS challenge measured up to 120 mins by immunoblot analysis
BMDM [7] = assay: Inhibition of LPS-induced IRF-1 mRNA expression in mouse BMDM up to 3 hrs by Northern blot analysis; type: functional, cell-based
Macrophage [8] = assay: Inhibition of LPS-induced IkappaBalpha mRNA expression in mouse alveolar macrophages after 90 mins by Northern blot analysis; type: functional, cell-based
Macrophage [9] = assay: Inhibition of LPS-induced TNF mRNA expression in mouse alveolar macrophages after 90 mins by Northern blot analysis; type: functional, cell-based
MEF [10] = assay: Inhibition of LPS-induced MCP-1 mRNA expression in MEF after 90 mins by Northern blot analysis; type: functional, cell-based; conditions: Mus musculus
BMDM [11] = assay: Inhibition of heat-killed Staphylococcus aureus-induced IkappaBalpha mRNA expression in mouse BMDM by Northern blot analysis; type: functional
BMDM [12] = assay: Inhibition of heat-killed Staphylococcus aureus-induced IL1-beta mRNA expression in mouse BMDM by Northern blot analysis; type: functional
BMDM [13] = assay: Inhibition of heat-killed Staphylococcus aureus-induced RANTES mRNA expression in mouse BMDM by Northern blot analysis; type: functional, cell-based
MEF [14] = assay: Effect on TNF-induced MCP1 mRNA expression in MEF by Northern blot analysis; type: functional, cell-based; conditions: Mus musculus
[15] = target: T2, MAP kinase p38 (Mus musculus); assay: Inhibition of TNF-induced p38 phosphorylation in mouse MEF up to 120 mins by Western blot analysis
Epithelial cell = assay: Inhibition of TNF-induced IkappaBalpha expression in human bronchial epithelial cells up to 120 mins by Western blot analysis; type: functional, cell-based
[16] = target: T3, Inhibitor of nuclear factor kappa-B kinase subunit alpha (Homo sapiens) (UniProt O15111); assay: Inhibition of IkappaBalpha in human WI38 cells assessed after 2 hrs by Western blot analysis; type: cell-based; conditions: WI-38
T3 sequence (whole entry): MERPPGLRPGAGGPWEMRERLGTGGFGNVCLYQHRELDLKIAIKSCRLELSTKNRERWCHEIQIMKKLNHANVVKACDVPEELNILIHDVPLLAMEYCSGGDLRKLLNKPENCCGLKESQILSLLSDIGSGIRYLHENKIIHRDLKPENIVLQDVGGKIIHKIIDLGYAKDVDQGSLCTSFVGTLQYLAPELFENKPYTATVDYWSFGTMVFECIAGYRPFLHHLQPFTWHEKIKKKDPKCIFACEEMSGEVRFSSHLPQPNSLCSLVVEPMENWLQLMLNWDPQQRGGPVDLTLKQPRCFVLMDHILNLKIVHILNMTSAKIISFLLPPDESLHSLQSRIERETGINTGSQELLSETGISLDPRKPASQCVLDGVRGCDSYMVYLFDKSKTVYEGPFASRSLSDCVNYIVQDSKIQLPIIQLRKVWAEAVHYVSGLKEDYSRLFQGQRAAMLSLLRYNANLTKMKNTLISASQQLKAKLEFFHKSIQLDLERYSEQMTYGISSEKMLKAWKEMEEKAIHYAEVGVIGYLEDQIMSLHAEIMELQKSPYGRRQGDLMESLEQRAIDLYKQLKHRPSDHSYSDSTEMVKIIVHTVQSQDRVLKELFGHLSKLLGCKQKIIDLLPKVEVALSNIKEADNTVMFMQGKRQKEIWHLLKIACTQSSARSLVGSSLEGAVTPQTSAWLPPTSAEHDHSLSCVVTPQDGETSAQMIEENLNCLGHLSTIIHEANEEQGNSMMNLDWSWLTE
Summary of the method: (§1)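 WI38 lung fibroblasts and bronchial epithelial cells were stimulated for 2 hours. The same Western blot was probed for PARP cleavage, total IκBα and phosphorylated IκBα.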

[17] = target: T3, Inhibitor of nuclear factor kappa-B kinase subunit alpha (Homo sapiens); assay: Inhibition of IkappaBalpha phosphorylation in human WI38 cells assessed after 2 hrs by Western blot analysis; type: cell-based; conditions: WI-38; summary of the method: as §1
PBMC = assay: Inhibition of LPS-induced IkappaBalpha mRNA expression in human PBMC up to 50 uM by Northern blot analysis; type: functional, cell-based
Blood = assay: Inhibition of LPS-induced TNF production in human whole blood after 3 hrs; type: functional, tissue-based
Macrophage [18] = assay: Inhibition of LPS-induced IkappaBalpha mRNA expression in mouse C57BL/6 mouse alveolar macrophages up to 50 uM by Northern blot analysis; type: functional, cell-based

- Activity [1]: Active
- Activity [3]: Active
- Activity [4]: Active
- Activity [5]: Active
- Activity [6]: Active
- Activity (Mus musculus): Active
- Activity [15]: Active
- Activity [16]: Active
- Activity [17]: Active
Structure (SMILES): CCCCCCCCCC(=O)CC(=O)N[C@H]1CCOC1=O
- Activity (Macrophage [2]): Active
- Activity (BMDM [7]): Dose-dependent effect
- Activity (Macrophage [8]): Dose-dependent effect
- Activity (Macrophage [9]): Dose-dependent effect
- Activity (MEF [10]): Dose-dependent effect
- Activity (BMDM [11]): Active
- Activity (BMDM [12]): Active
- Activity (BMDM [13]): Active
- Activity (MEF [14]): Active
- Activity (Epithelial cell): Active
- Activity (PBMC): Active
- Activity (Blood): Active
- Activity (Macrophage [18]): Active

— ChEMBL document CHEMBL1152866, “Modulation of gene expression via disruption of NF-kappaB signaling by a bacterial small molecule” (Science, 2008)
